The source made the active and inactive calls. The rule behind the calls is not given here.
How the values were obtained:
[1] = test system: CNE-2; assay: Induction of apoptosis in human CNE-2 cells assessed as early apoptosis cells level at 20 nM incubated for 12 hrs by Annexin-V/FITC staining based FACS analysis (reference value: 1.45%); type: cell-based; details: cne-2, 12 h, 0.02 µM
[2] = Half life in Kunming mouse at 2 mg/kg, iv measured up to 6 hrs by HPLC analysis; type: ADME, organism-based; details: in vivo
Outline: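 Male Kunming mice, 9–11 weeks old, about 23 g, four per group, were given a single 2 mg/kg dose intravenously or orally. Blood was sampled at 0, 10, 15, 30 min and 1, 2, 4, 6 h. For each sample, 40 μL plasma was deproteinized with 200 μL acetonitrile and centrifuged 10 min at 12 000 rpm before analysis.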

[3] = test system: CNE-2; assay: Induction of apoptosis in human CNE-2 cells assessed as viable cells level at 200 nM incubated for 12 hrs by Annexin-V/FITC staining based FACS analysis (reference value: 96.7%); type: cell-based; details: read-out: Activity
Outline: (§1)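 CNE2 cells (RPMI 1640 with 10% FBS) were seeded at 5 × 10⁴ cells per well. After 24 h they were treated with compound in 0.05% DMSO for 12 h. Cells were then washed twice with PBS, pelleted, and stained in binding buffer with Annexin V-FITC and PI for flow cytometry.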

[4] = test system: CNE-2; assay: Induction of apoptosis in human CNE-2 cells overexpressing HSP90 assessed as necrosis cells level at 70 nM incubated for 12 hrs by Annexin-V/FITC staining based FACS analysis (reference value: 1.49%); type: cell-based; details: cne-2, 12 h, 0.07 µM
[5] = test system: CNE-2; assay: Induction of apoptosis in human CNE-2 cells assessed as late apoptosis cells level at 50 nM incubated for 12 hrs by Annexin-V/FITC staining based FACS analysis (reference value: 1.45%); type: cell-based; details: cne-2, 12 h, 0.05 µM
[6] = test system: CNE-2; assay: Induction of apoptosis in human CNE-2 cells assessed as early apoptosis cells level at 500 nM incubated for 12 hrs by Annexin-V/FITC staining based FACS analysis (reference value: 1.45%); type: cell-based; details: cne-2, 12 h, 0.5 µM
[7] = molecular target: T1, Heat shock protein HSP 90-alpha (Homo sapiens, UniProt P07900); assay: Inhibition of HSP90-alpha in human CNE-2 cells assessed as reduction in PKB protein levels at 20 to 500 nM incubated for 24 hrs by immunoblot analysis; type: cell-based; details: dose 20-500 nM
Outline: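 CNE2 cells (RPMI 1640, 10% FBS, 37 °C, 5% CO₂) were incubated with inhibitor for 24 h, then lysed in RIPA buffer on ice for 30 min. Lysates were run on 8–12% SDS-PAGE and transferred to PVDF. Membranes were blocked with 5% milk and probed with primary antibodies overnight, then HRP secondaries. Detection was by chemiluminescence with actin as loading control.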

[8] = test system: CNE-2; assay: Induction of apoptosis in human CNE-2 cells assessed as late apoptosis cells level at 70 nM incubated for 12 hrs by Annexin-V/FITC staining based FACS analysis (reference value: 2.18%); type: cell-based; details: cne-2, 12 h, 0.07 µM
[9] = molecular target: Heat shock protein HSP 90-beta (Homo sapiens, UniProt P08238); assay: Inhibition of HSP90-beta (unknown origin) expressed in Escherichia coli BL21 assessed as reduction in ATPase activity in presence of PEP, NADH and ATP by pyruvate kinase/lactic dehydrogenase based coupled enzyme assay
[10] = molecular target: T1, Heat shock protein HSP 90-alpha; assay: Inhibition of HSP90-alpha in human CNE-2 cells assessed as reduction in PKB protein levels at 70 nM incubated for 24 hrs in presence of HSP90-alpha siRNA by immunoblot analysis; type: cell-based
Outline: (§2)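 CNE2 cells were transiently transfected with Hsp90 siRNA (siHsp90-1 or siHsp90-2) at 150 nM final using Lipofectamine 2000. They were then incubated with inhibitor for 24 h and immunoblotted: RIPA lysis, 8–12% SDS-PAGE, PVDF, overnight primary antibodies, HRP secondaries, chemiluminescence, actin as loading control.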

[11] = test system: L02; assay: Toxicity in human L02 cells assessed as induction of apoptosis at 62.5 to 1000 nM incubated for 12 hrs by Annexin-V/FITC staining based FACS analysis; type: cell-based; details: l02, 12 h, 1 µM, dose 62.5-1000 nM
[12] = test system: CNE-2; assay: Induction of apoptosis in human CNE-2 cells assessed as Bcl-XL degradation at 70 nM incubated for 24 hrs in presence of HSP90-alpha siRNA by immunoblot analysis; type: functional, cell-based; outline: as §2
[13] = test system: CNE2 (Homo sapiens); assay: Induction of apoptosis in human CNE2 cells at 70 nM incubated for 12 hrs in presence of HSP90-alpha siRNA by Annexin-V/FITC staining based FACS analysis; details: cne2, 12 h, 0.07 µM
[14] = test system: CNE-2; assay: Induction of apoptosis in human CNE-2 cells assessed as necrosis cells level at 100 nM incubated for 12 hrs by Annexin-V/FITC staining based FACS analysis (reference value: 1.45%); type: cell-based; details: cne-2, 12 h, 0.1 µM
[15] = test system: CNE-2; assay: Induction of apoptosis in human CNE-2 cells assessed as late apoptosis cells level at 20 nM incubated for 12 hrs by Annexin-V/FITC staining based FACS analysis (reference value: 1.45%); type: cell-based; details: cne-2, 12 h, 0.02 µM
[16] = test system: CNE-2; assay: Induction of apoptosis in human CNE-2 cells assessed as early apoptosis cells level at 100 nM incubated for 12 hrs by Annexin-V/FITC staining based FACS analysis (reference value: 1.45%); type: cell-based; details: cne-2, 12 h, 0.1 µM
[17] = test system: CNE-2; assay: Antitumor activity against human CNE-2 cells xenografted in nu/nu mouse assessed as induction of tumor size shrinkage at 1 mg/kg, ip for 32 days; type: functional, organism-based; details: time 32.0 day
[18] = test system: CNE-2; assay: Cytotoxicity in human CNE-2 cells assessed as reduction in cell viability incubated for 48 hrs by MTT assay; type: cell-based; details: CNE-2, 48 h
Outline: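 Cells were seeded at 3 × 10³ cells per well and grown for 24 h at 37 °C in 5% CO₂. CNE2 was grown in RPMI 1640 and HeLa and HepG2 in DMEM, each with 10% FBS and 1% penicillin/streptomycin. Cells were exposed to 0−20 μM inhibitor for 48 h, with a DMSO solvent control. MTT (0.5 mg/mL) was then added for 3 h.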

[19] = test system: CNE-2; assay: Induction of apoptosis in human CNE-2 cells assessed as necrosis cells level at 70 nM incubated for 12 hrs by Annexin-V/FITC staining based FACS analysis (reference value: 1.49%); type: cell-based; details: cne-2, 12 h, 0.07 µM
[20] = test system: CNE-2; assay: Antitumor activity against human CNE-2 cells xenografted in nu/nu mouse assessed as inhibition of tumor growth at 1 mg/kg, po for 32 days; type: functional, organism-based; details: time 32.0 day
[21] = test system: CNE-2; assay: Induction of apoptosis in human CNE-2 cells assessed as viable cells level at 500 nM incubated for 12 hrs by Annexin-V/FITC staining based FACS analysis (reference value: 96.7%); type: cell-based; details: read-out: Activity; outline: as §1
[22] = test system: CNE-2; assay: Induction of apoptosis in human CNE-2 cells overexpressing HSP90 assessed as early apoptosis cells level at 70 nM incubated for 12 hrs by Annexin-V/FITC staining based FACS analysis (reference value: 3.1%); type: cell-based; details: cne-2, 12 h, 0.07 µM
[23] = test system: CNE-2; assay: Induction of apoptosis in human CNE-2 cells assessed as Bcl-XL degradation at 70 nM incubated for 24 hrs in presence of HSP90-beta siRNA by immunoblot analysis; type: functional, cell-based

Heat shock protein HSP 90-beta, sequence (P08238 whole entry): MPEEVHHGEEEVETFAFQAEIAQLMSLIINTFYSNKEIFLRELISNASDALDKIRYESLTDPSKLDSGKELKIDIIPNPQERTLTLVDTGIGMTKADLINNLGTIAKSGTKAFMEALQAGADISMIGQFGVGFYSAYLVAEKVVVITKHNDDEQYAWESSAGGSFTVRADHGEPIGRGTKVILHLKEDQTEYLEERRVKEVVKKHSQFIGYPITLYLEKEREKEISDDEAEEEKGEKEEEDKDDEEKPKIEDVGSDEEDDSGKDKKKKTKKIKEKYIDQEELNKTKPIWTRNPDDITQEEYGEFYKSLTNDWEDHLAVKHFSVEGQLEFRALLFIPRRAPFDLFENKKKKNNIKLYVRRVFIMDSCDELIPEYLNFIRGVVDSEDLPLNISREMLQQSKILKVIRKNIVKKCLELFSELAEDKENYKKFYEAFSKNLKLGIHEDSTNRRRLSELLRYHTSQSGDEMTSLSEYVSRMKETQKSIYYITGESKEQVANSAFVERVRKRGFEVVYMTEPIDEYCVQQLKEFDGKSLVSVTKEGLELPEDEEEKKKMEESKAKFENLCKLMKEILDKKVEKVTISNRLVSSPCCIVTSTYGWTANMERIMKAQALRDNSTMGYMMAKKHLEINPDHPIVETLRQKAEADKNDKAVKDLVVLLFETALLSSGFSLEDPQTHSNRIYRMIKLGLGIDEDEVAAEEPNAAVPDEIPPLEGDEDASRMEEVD

Compound: CC(C)(C)c1ccc(Cn2cc(-c3cc(O)c(O)c(O)c3)nn2)cc1
- Activity [1]: 4.08%
- half-life [2]: 66 min
- viability at 0.2 µM [3]: 75.1%
- Activity [4]: 0.64%
- Activity [5]: 15.3%
- Activity [6]: 33.6%
- inhibition [7]: Active
- Activity [8]: 9.56%
- IC50 [9]: 180 nM
- inhibition [10]: inactive
- Activity [11]: Non-Toxic
- Activity [12]: inactive
- Activity [13]: Non-Toxic
- Activity [14]: 0.57%
- Activity [15]: 2.19%
- Activity [16]: 6.22%
- Activity [17]: Active
- IC50 [18]: 40 nM
- Activity [19]: 1.2%
- TGI [20]: Active
- viability at 0.5 µM [21]: 32%
- Activity [22]: 3.96%
- Activity [23]: inactive

Source: ChEMBL document CHEMBL4706684, “Discovering High Potent Hsp90 Inhibitors as Antinasopharyngeal Carcinoma Agents through Fragment Assembling Approach” (J Med Chem, 2021)
